In ChEMBL document CHEMBL4689842, “EUbOPEN Chemogenomics Library wave 1” (2021):

How the values were obtained:
Format in all cases: toxicity, cell-based
Fibroblast [1] = experiment: Incucyte cell viability with human fibroblast; details: 10 µM, compound concentration 10 uM; also: filed as whole numbers so only -1 and 0 and 1 occur
U2OS = experiment: Incucyte cell viability with U2OS; details: human, 10 µM, compound concentration 10 uM; also: filed as whole numbers so only -1 and 0 and 1 occur
Fibroblast [2] = experiment: Multiplex assay against human fibroblast
Procedure, shortened: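 Phenotypes for tubulin, mitochondrial mass and membrane permeability are expressed as per cents of healthy-nucleus cells. Cells were stained live at seeding with Hoechst33342, BioTracker Green Microtubule Cytoskeleton Dye, MitoTracker Red and Annexin V Alexa Fluor 680, then imaged after compound addition on a CQ1 microscope at 37°C and 5% CO2. Machine-learning gating in CellPathfinder separated Hoechst high-intensity objects from normal cells, divided normal cells by nuclear state (healthy, pyknosed, fragmented) and divided pyknosed cells into mitotic or apoptotic.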

HEK-293T = experiment: Incucyte cell viability with HEK293T; details: human, 10 µM, compound concentration 10 uM; also: filed as whole numbers so only -1 and 0 and 1 occur
[3] = 0 h, replicate number 1, timepoint 0 hours
[4] = 24 h, replicate number 1, timepoint 24 hours
[5] = 12 h, replicate number 1, timepoint 12 hours
[6] = 18 h, replicate number 1, timepoint 18 hours
[7] = 12 h, 1 µM, compound concentration 1 uM, replicate 1
[8] = 12 h, 1 µM, compound concentration 1 uM, replicate 2
[9] = 12 h, 10 µM, compound concentration 10 uM, replicate 1
[10] = 12 h, 10 µM, compound concentration 10 uM, replicate 2
[11] = 24 h, 1 µM, compound concentration 1 uM, replicate 1
[12] = 24 h, 1 µM, compound concentration 1 uM, replicate 2
[13] = 24 h, 10 µM, compound concentration 10 uM, replicate 1
[14] = 24 h, 10 µM, compound concentration 10 uM, replicate 2
[15] = 48 h, 1 µM, compound concentration 1 uM, replicate 1
[16] = 48 h, 1 µM, compound concentration 1 uM, replicate 2
[17] = 48 h, 10 µM, compound concentration 10 uM, replicate 1
[18] = 48 h, 10 µM, compound concentration 10 uM, replicate 2

## CCn1c(-c2nonc2N)nc2cnc(Oc3cccc(NC(=O)c4ccc(OCCN5CCOCC5)cc4)c3)cc21 [GSK-269962A]
Fibroblast [1]; [3]
  Growth Rate: 0
Fibroblast [1]; [4]
  Growth Rate: 1
U2OS; [5]
  Growth Rate: 1
U2OS; [6]
  Growth Rate: 1
U2OS; [4]
  Growth Rate: 1
Fibroblast [2]; [7]
  Population Apoptotic (%): 50%
  Population Fragmented Nuclei (%): 29%
  Population Healthy Nuclei (%): 36%
  Population Hoechst High Intensity Objects (%): 12%
  Population Membrane Permeable-Phenotype (%): 22%
  Population Mitochondria Different-Phenotype (%): 2%
  Population Mitotic Cells (%): 50%
  Population Normal (%): 87%
  Population Pyknosed Nuclei (%): 33%
  Population Tubulin-Different-Phenotype (%): 46%
  Total Cell Count: 141
Fibroblast [2]; [8]
  Population Apoptotic (%): 20%
  Population Fragmented Nuclei (%): 20%
  Population Healthy Nuclei (%): 72%
  Population Hoechst High Intensity Objects (%): 2%
  Population Membrane Permeable-Phenotype (%): 14%
  Population Mitochondria Different-Phenotype (%): 16%
  Population Mitotic Cells (%): 80%
  Population Normal (%): 97%
  Population Pyknosed Nuclei (%): 7%
  Population Tubulin-Different-Phenotype (%): 14%
  Total Cell Count: 45
Fibroblast [2]; [9]
  Population Apoptotic (%): 55%
  Population Fragmented Nuclei (%): 40%
  Population Healthy Nuclei (%): 28%
  Population Hoechst High Intensity Objects (%): 12%
  Population Membrane Permeable-Phenotype (%): 21%
  Population Mitochondria Different-Phenotype (%): 47%
  Population Mitotic Cells (%): 44%
  Population Normal (%): 87%
  Population Pyknosed Nuclei (%): 30%
  Population Tubulin-Different-Phenotype (%): 83%
  Total Cell Count: 216
Fibroblast [2]; [10]
  Population Apoptotic (%): 31%
  Population Fragmented Nuclei (%): 20%
  Population Healthy Nuclei (%): 57%
  Population Hoechst High Intensity Objects (%): 7%
  Population Membrane Permeable-Phenotype (%): 45%
  Population Mitochondria Different-Phenotype (%): 97%
  Population Mitotic Cells (%): 68%
  Population Normal (%): 92%
  Population Pyknosed Nuclei (%): 22%
  Population Tubulin-Different-Phenotype (%): 100%
  Total Cell Count: 71
Fibroblast [2]; [11]
  Population Apoptotic (%): 47%
  Population Fragmented Nuclei (%): 21%
  Population Healthy Nuclei (%): 47%
  Population Hoechst High Intensity Objects (%): 14%
  Population Membrane Permeable-Phenotype (%): 19%
  Population Mitochondria Different-Phenotype (%): 9%
  Population Mitotic Cells (%): 52%
  Population Normal (%): 85%
  Population Pyknosed Nuclei (%): 31%
  Population Tubulin-Different-Phenotype (%): 41%
  Total Cell Count: 126
Fibroblast [2]; [12]
  Population Apoptotic (%): 75%
  Population Fragmented Nuclei (%): 11%
  Population Healthy Nuclei (%): 77%
  Population Hoechst High Intensity Objects (%): 2%
  Population Membrane Permeable-Phenotype (%): 1%
  Population Mitochondria Different-Phenotype (%): 10%
  Population Mitotic Cells (%): 25%
  Population Normal (%): 97%
  Population Pyknosed Nuclei (%): 11%
  Population Tubulin-Different-Phenotype (%): 14%
  Total Cell Count: 59
Fibroblast [2]; [13]
  Population Apoptotic (%): 57%
  Population Fragmented Nuclei (%): 37%
  Population Healthy Nuclei (%): 42%
  Population Hoechst High Intensity Objects (%): 12%
  Population Membrane Permeable-Phenotype (%): 11%
  Population Mitochondria Different-Phenotype (%): 58%
  Population Mitotic Cells (%): 42%
  Population Normal (%): 87%
  Population Pyknosed Nuclei (%): 20%
  Population Tubulin-Different-Phenotype (%): 81%
  Total Cell Count: 258
Fibroblast [2]; [14]
  Population Apoptotic (%): 53%
  Population Fragmented Nuclei (%): 30%
  Population Healthy Nuclei (%): 52%
  Population Hoechst High Intensity Objects (%): 5%
  Population Membrane Permeable-Phenotype (%): 67%
  Population Mitochondria Different-Phenotype (%): 97%
  Population Mitotic Cells (%): 46%
  Population Normal (%): 94%
  Population Pyknosed Nuclei (%): 17%
  Population Tubulin-Different-Phenotype (%): 100%
  Total Cell Count: 73
Fibroblast [2]; [15]
  Population Apoptotic (%): 57%
  Population Fragmented Nuclei (%): 28%
  Population Healthy Nuclei (%): 58%
  Population Hoechst High Intensity Objects (%): 11%
  Population Membrane Permeable-Phenotype (%): 12%
  Population Mitochondria Different-Phenotype (%): 3%
  Population Mitotic Cells (%): 42%
  Population Normal (%): 88%
  Population Pyknosed Nuclei (%): 13%
  Population Tubulin-Different-Phenotype (%): 29%
  Total Cell Count: 120
Fibroblast [2]; [16]
  Population Apoptotic (%): 66%
  Population Fragmented Nuclei (%): 27%
  Population Healthy Nuclei (%): 69%
  Population Hoechst High Intensity Objects (%): 12%
  Population Membrane Permeable-Phenotype (%): 3%
  Population Mitochondria Different-Phenotype (%): 0%
  Population Mitotic Cells (%): 33%
  Population Normal (%): 87%
  Population Pyknosed Nuclei (%): 3%
  Population Tubulin-Different-Phenotype (%): 22%
  Total Cell Count: 96
Fibroblast [2]; [17]
  Population Apoptotic (%): 50%
  Population Fragmented Nuclei (%): 36%
  Population Healthy Nuclei (%): 50%
  Population Hoechst High Intensity Objects (%): 20%
  Population Membrane Permeable-Phenotype (%): 6%
  Population Mitochondria Different-Phenotype (%): 38%
  Population Mitotic Cells (%): 50%
  Population Normal (%): 79%
  Population Pyknosed Nuclei (%): 13%
  Population Tubulin-Different-Phenotype (%): 80%
  Total Cell Count: 240
Fibroblast [2]; [18]
  Population Healthy Nuclei (%): 58%
  Population Hoechst High Intensity Objects (%): 22%
  Population Membrane Permeable-Phenotype (%): 3%
  Population Mitochondria Different-Phenotype (%): 17%
  Population Normal (%): 77%
  Population Pyknosed Nuclei (%): 4%
  Population Tubulin-Different-Phenotype (%): 86%
  Total Cell Count: 172
HEK-293T; [3]
  Growth Rate: 1
HEK-293T; 0 h, replicate number 2, timepoint 0 hours
  Growth Rate: 0
HEK-293T; 6 h, replicate number 1, timepoint 6 hours
  Growth Rate: 0
HEK-293T; [5]
  Growth Rate: 0
HEK-293T; [6]
  Growth Rate: 0
HEK-293T; [4]
  Growth Rate: 0
